Laboratory results published in publication PMC4222540 (Biochemistry, 2014).

Experiments:
cPAH D139N [1] = molecular target: T1, cPAH D139N (Chromobacterium violaceum, UniProt P30967, D139N); assay: Steady-state kinetics of phenylalanine hydroxylation; format: biochemical; settings: read-out: KM (DMPH), DMPH4 varied at saturated Phe (1 mM), 20 °C, pH 7.4
T1 sequence (P30967 1-297 D139N): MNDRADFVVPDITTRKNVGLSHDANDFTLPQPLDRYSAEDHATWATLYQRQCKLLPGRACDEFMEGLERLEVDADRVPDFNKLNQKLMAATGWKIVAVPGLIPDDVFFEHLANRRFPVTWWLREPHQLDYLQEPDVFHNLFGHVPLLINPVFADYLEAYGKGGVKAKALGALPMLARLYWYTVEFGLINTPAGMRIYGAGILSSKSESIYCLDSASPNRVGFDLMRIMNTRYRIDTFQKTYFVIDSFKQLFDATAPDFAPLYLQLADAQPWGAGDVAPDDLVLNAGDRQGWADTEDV

cPAH D139A [2] = molecular target: T2, cPAH D139A (Chromobacterium violaceum, UniProt P30967, D139A); assay: as above; format: biochemical; settings: read-out: KM (DMPH), DMPH4 varied at saturated Phe (1 mM), 20 °C, pH 7.4
T2 sequence (P30967 1-297 D139A): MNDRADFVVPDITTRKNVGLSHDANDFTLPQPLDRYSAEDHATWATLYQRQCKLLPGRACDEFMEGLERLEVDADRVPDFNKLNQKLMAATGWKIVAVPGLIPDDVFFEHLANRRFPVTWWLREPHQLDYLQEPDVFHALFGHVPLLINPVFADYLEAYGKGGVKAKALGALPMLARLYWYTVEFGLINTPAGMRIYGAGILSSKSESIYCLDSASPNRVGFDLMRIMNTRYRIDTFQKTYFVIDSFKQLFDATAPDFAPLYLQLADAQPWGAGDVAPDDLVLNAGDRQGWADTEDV

cPAH D139E [3] = molecular target: T3, cPAH D139E (Chromobacterium violaceum, UniProt P30967, D139E); assay: as above; format: biochemical; settings: read-out: KM (DMPH), DMPH4 varied at saturated Phe (1 mM), 20 °C, pH 7.4
T3 sequence (P30967 1-297 D139E): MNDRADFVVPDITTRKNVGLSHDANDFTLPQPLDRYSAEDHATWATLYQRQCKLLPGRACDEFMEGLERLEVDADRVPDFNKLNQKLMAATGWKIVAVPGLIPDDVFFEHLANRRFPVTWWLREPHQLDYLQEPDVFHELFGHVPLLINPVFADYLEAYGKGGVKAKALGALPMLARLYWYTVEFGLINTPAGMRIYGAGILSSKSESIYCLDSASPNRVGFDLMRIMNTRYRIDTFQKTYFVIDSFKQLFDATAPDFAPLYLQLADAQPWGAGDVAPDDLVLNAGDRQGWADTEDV

wild-type cPAH = molecular target: T4, wild-type cPAH (Chromobacterium violaceum, UniProt P30967); assay: ITC, Fe; format: binding; settings: anaerobic, 25 °C, 2.5 mM TCEP
T4 sequence (P30967 1-297): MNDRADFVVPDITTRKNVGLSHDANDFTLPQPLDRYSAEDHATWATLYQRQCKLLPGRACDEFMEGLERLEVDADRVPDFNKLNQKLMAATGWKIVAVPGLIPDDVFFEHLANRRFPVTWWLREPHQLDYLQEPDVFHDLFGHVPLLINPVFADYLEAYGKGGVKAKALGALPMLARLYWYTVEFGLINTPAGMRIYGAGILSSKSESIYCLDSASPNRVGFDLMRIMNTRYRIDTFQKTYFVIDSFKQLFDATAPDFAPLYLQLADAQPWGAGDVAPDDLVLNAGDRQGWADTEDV
Method in brief: (§1)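 Untagged cPAH (wild type or Asp139 point mutant), expressed from pET3a and purified by anion-exchange and size-exclusion chromatography, in apo form. Anaerobic ITC under argon at 25 °C: 500 μM ferrous ammonium sulfate in dialysis buffer with 2.5 mM TCEP titrated into 50 μM protein containing 2.5 mM TCEP. 18 injections of 2 μL, 180 s apart.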

cPAH D139N [4] = molecular target: T1, cPAH D139N; assay: ITC, Fe; format: binding; settings: anaerobic, 25 °C, 2.5 mM TCEP
Method in brief: as §1

cPAH D139A [5] = molecular target: T2, cPAH D139A; assay: ITC, Fe; format: binding
Method in brief: as §1

cPAH D139E [6] = molecular target: T3, cPAH D139E; assay: ITC, Fe; format: binding
Method in brief: as §1

cPAH D139K = molecular target: T5, cPAH D139K (Chromobacterium violaceum, UniProt P30967, D139K); assay: ITC, Fe; format: binding
T5 sequence (P30967 1-297 D139K): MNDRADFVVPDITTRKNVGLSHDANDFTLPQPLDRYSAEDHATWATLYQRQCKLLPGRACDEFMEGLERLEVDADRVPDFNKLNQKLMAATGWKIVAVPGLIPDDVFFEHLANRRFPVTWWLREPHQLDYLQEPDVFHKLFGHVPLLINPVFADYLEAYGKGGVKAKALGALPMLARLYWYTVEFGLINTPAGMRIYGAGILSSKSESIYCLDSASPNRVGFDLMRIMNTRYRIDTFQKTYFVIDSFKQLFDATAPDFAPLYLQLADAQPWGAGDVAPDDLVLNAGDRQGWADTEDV
Method in brief: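 Untagged apo cPAH D139K, purified by anion-exchange and size-exclusion chromatography. Anaerobic ITC under argon at 25 °C with 2.5 mM TCEP in titrant and in 50 μM protein. FeSO4 titrated at 10-fold excess (500 μM) and again at 20-fold excess over protein. 18 injections of 2 μL, 180 s apart.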

[7] = Steady-state kinetics: turnover; format: biochemical, Chromobacterium violaceum; settings: for fold lower kcat relative to wild-type cPAH / kcat: enzyme variant as labelled; for kcat: DMPH4 cofactor, 20 °C, pH 7.4
Method in brief: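 Phenylalanine hydroxylation followed by tyrosine formation at 275 nm (ε275 = 1405 L mol−1 cm−1) at 20 ± 1 °C. Enzyme ranged from 1 μM (wild type) to 30 μM (D139A), with 5-fold molar excess of ferrous ammonium sulfate, 5 mM DTT and 1000 units/mL catalase in 0.1 M O2-saturated Na-HEPES, pH 7.4. DMPH4 was varied at 1 mM Phe, and Phe was varied at 350 μM DMPH4. Triplicates were fit to Michaelis–Menten and reported as mean ± SD of three independent experiments.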

[8] = 20-fold excess of FeSO4, anaerobic, 25 °C, 2.5 mM TCEP

Molecule: CC1Nc2nc(N)[nH]c(=O)c2NC1C (centres unmarked) [DMPH, 6,7-dimethyl-5,6,7,8-tetrahydropterine]
- Km (cPAH D139N [1]): 262 ± 41 µM
- Km (cPAH D139A [2]): 254 ± 47 µM
- Km (cPAH D139E [3]): 236 ± 38 µM

Molecule: O=S(=O)([O-])[O-].O=S(=O)([O-])[O-].[Fe+2].[NH4+].[NH4+] [Fe(II), ferrous ammonium sulfate]
- Kd (wild-type cPAH): 151 ± 30 nM
- N (ITC stoichiometry) (wild-type cPAH): 0.8
- ΔH (wild-type cPAH): –4.0 ± 0.1 kcal mol^–1
- ΔS (wild-type cPAH): 18 cal mol^–1
- Kd (cPAH D139N [4]): 139 ± 60 nM
- N (ITC stoichiometry) (cPAH D139N [4]): 0.7
- ΔH (cPAH D139N [4]): –4.5 ± 0.3 kcal mol^–1
- ΔS (cPAH D139N [4]): 16 cal mol^–1
- fold increase in Kd for iron vs wild type (cPAH D139A [5]): ~6 fold
- Kd (cPAH D139A [5]; anaerobic, 25 °C, 2.5 mM TCEP): 944 ± 170 nM
- N (ITC stoichiometry) (cPAH D139A [5]; anaerobic, 25 °C, 2.5 mM TCEP): 0.9
- ΔH (cPAH D139A [5]; anaerobic, 25 °C, 2.5 mM TCEP): –2.5 ± 0.1 kcal mol^–1
- ΔS (cPAH D139A [5]; anaerobic, 25 °C, 2.5 mM TCEP): 19 cal mol^–1
- fold increase in Kd for iron vs wild type (cPAH D139E [6]): ~4 fold
- Kd (cPAH D139E [6]; anaerobic, 25 °C, 2.5 mM TCEP): 479 ± 170 nM
- N (ITC stoichiometry) (cPAH D139E [6]; anaerobic, 25 °C, 2.5 mM TCEP): 0.8
- ΔH (cPAH D139E [6]; anaerobic, 25 °C, 2.5 mM TCEP): –1.5 ± 0.1 kcal mol^–1
- ΔS (cPAH D139E [6]; anaerobic, 25 °C, 2.5 mM TCEP): 24 cal mol^–1
- fold reduction in binding affinity for iron vs wild type (cPAH D139K): ~500 fold
- iron binding (ITC isotherm) (cPAH D139K; 10-fold excess of FeSO4 (500 µM)): no binding was observed
- Kd (cPAH D139K; [8]): 76500 ± 700 nM
- N (ITC stoichiometry) (cPAH D139K; [8]): 1
- ΔH (cPAH D139K; [8]): 1.4 ± 0.6 kcal mol^–1
- ΔS (cPAH D139K; [8]): 23 cal mol^–1

B1: D139N (protein, UniProt P30967 1-297, looked up, variant D139N)
Phenylalanine-4-hydroxylase: MNDRADFVVPDITTRKNVGLSHDANDFTLPQPLDRYSAEDHATWATLYQRQCKLLPGRACDEFMEGLERLEVDADRVPDFNKLNQKLMAATGWKIVAVPGLIPDDVFFEHLANRRFPVTWWLREPHQLDYLQEPDVFHNLFGHVPLLINPVFADYLEAYGKGGVKAKALGALPMLARLYWYTVEFGLINTPAGMRIYGAGILSSKSESIYCLDSASPNRVGFDLMRIMNTRYRIDTFQKTYFVIDSFKQLFDATAPDFAPLYLQLADAQPWGAGDVAPDDLVLNAGDRQGWADTEDV
- fold lower kcat relative to wild-type cPAH [7]: ~16 fold
- kcat [7]: 1.2 ± 0.1 s^–1

B2: D139A (protein, UniProt P30967 1-297, looked up, variant D139A)
Phenylalanine-4-hydroxylase: MNDRADFVVPDITTRKNVGLSHDANDFTLPQPLDRYSAEDHATWATLYQRQCKLLPGRACDEFMEGLERLEVDADRVPDFNKLNQKLMAATGWKIVAVPGLIPDDVFFEHLANRRFPVTWWLREPHQLDYLQEPDVFHALFGHVPLLINPVFADYLEAYGKGGVKAKALGALPMLARLYWYTVEFGLINTPAGMRIYGAGILSSKSESIYCLDSASPNRVGFDLMRIMNTRYRIDTFQKTYFVIDSFKQLFDATAPDFAPLYLQLADAQPWGAGDVAPDDLVLNAGDRQGWADTEDV
- fold lower kcat relative to wild-type cPAH [7]: ~100 fold
- kcat [7]: 0.19 ± 0.01 s^–1

B3: D139K (protein, UniProt P30967 1-297, looked up, variant D139K)
Phenylalanine-4-hydroxylase: MNDRADFVVPDITTRKNVGLSHDANDFTLPQPLDRYSAEDHATWATLYQRQCKLLPGRACDEFMEGLERLEVDADRVPDFNKLNQKLMAATGWKIVAVPGLIPDDVFFEHLANRRFPVTWWLREPHQLDYLQEPDVFHKLFGHVPLLINPVFADYLEAYGKGGVKAKALGALPMLARLYWYTVEFGLINTPAGMRIYGAGILSSKSESIYCLDSASPNRVGFDLMRIMNTRYRIDTFQKTYFVIDSFKQLFDATAPDFAPLYLQLADAQPWGAGDVAPDDLVLNAGDRQGWADTEDV
- catalytic activity (hydroxylation of phenylalanine to tyrosine) ([7]; nonenzymatic amounts of protein required for minimal tyrosine formation): inactive

B4: wild type: wild-type phenylalanine hydroxylase from Chromobacterium violaceum (cPAH) (protein, UniProt P30967 1-297, looked up)
Phenylalanine-4-hydroxylase: MNDRADFVVPDITTRKNVGLSHDANDFTLPQPLDRYSAEDHATWATLYQRQCKLLPGRACDEFMEGLERLEVDADRVPDFNKLNQKLMAATGWKIVAVPGLIPDDVFFEHLANRRFPVTWWLREPHQLDYLQEPDVFHDLFGHVPLLINPVFADYLEAYGKGGVKAKALGALPMLARLYWYTVEFGLINTPAGMRIYGAGILSSKSESIYCLDSASPNRVGFDLMRIMNTRYRIDTFQKTYFVIDSFKQLFDATAPDFAPLYLQLADAQPWGAGDVAPDDLVLNAGDRQGWADTEDV
- kcat [7]: 18.6 ± 0.1 s^–1

B5: D139E (protein, UniProt P30967 1-297, looked up, variant D139E)
Phenylalanine-4-hydroxylase: MNDRADFVVPDITTRKNVGLSHDANDFTLPQPLDRYSAEDHATWATLYQRQCKLLPGRACDEFMEGLERLEVDADRVPDFNKLNQKLMAATGWKIVAVPGLIPDDVFFEHLANRRFPVTWWLREPHQLDYLQEPDVFHELFGHVPLLINPVFADYLEAYGKGGVKAKALGALPMLARLYWYTVEFGLINTPAGMRIYGAGILSSKSESIYCLDSASPNRVGFDLMRIMNTRYRIDTFQKTYFVIDSFKQLFDATAPDFAPLYLQLADAQPWGAGDVAPDDLVLNAGDRQGWADTEDV
- fold lower kcat relative to wild-type cPAH [7]: 10 fold
- kcat [7]: 1.9 ± 0.1 s^–1
